This is a sample that favours compounds with a hit; in the whole collection about 2.3% have one here.
V1aR counter = V1a receptor agonism, counter-screen for OXTR agonists. CHO-V1R cells, Fluo-8 calcium fluorescence, agonist mode; 0% DMSO, 100% 3 nM vasopressin. P37288. activation, % at 3 µM. hit rate 0.25% among 320,000;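 active means activation above the mean activation of all tested compounds plus 3 SD, per screening run, cut at about 20% in these data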;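 further: signal is peak over basal fluorescence ratio across a 100 second FLIPR read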
TAAR1 agonist = human TAAR1 agonism. Q96RJ0. CHO RD-HGA16 TAAR1, Fluo-8 calcium fluorescence; vehicle wells 0%, saturating PEA agonist 100%. activation, % at 3 µM. hit rate 0.99% among 360,000. AID 624467;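 active means activation above the mean activation of all test compounds in the run plus 3 SD, cut at about 38% in these data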
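test system = CHO RD-HGA16 cells carrying human TAAR1 plus Gα16 | schedule = 17-24 h seeding, 75 min 37 °C dye, 30 min RT | compound dosing = 3 µM single concentration | control set = DMSO and PEA EC100 | replicates = n 1 | signal = Fluo-8 fluorescence, 5 s baseline then 140 s kinetic read | measure = percent activation vs PEA EC100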
OXTR ag = human OXTR agonism; P30559; CHO-OTR cells, Fluo-8 calcium fluorescence; normalized: DMSO 0%, oxytocin 100%; activation, % at 3 µM; hit rate 0.32% among 320,000; AID 2435;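 active means activation above the mean of all tested compounds plus 3 SD, cutoff set per screening run, cut at about 20% in these data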;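 further: peak over basal fluorescence ratio from a 100 s FLIPR kinetic read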
Target sequence (P30559 whole entry, looked up): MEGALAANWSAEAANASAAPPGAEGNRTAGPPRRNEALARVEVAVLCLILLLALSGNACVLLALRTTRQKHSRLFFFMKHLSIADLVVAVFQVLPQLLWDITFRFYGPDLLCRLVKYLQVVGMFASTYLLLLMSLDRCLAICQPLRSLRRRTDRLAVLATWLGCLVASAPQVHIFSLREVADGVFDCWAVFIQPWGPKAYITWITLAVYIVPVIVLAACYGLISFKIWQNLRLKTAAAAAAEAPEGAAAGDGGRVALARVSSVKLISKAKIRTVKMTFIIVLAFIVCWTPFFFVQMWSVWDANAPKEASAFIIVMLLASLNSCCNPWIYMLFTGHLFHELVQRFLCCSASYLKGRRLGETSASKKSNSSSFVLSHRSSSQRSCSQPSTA
OXTR potentiator = human OXTR potentiation; activation, % at 3 µM; hit rate 0.061% among 320,000; CHO-OTR cells, Fluo-8 calcium fluorescence, potentiator mode; 0% = oxytocin EC15, 100% = EC100;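 active means activation above that plate's cutoff, the mean activation of tested compounds plus 3 SD, cut at about 6.6% in these data, passing the limit was not always enough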;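 further: 100% uses oxytocin at 75 nM as the full agonist control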
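test system = CHO-OTR cells, human receptor | compound = single-point 3.0 µM | schedule = 6 min compound pre-incubation at room temperature, 100 s kinetic read | signal = Fluo-8 no-wash calcium dye fluorescence, excitation 470-495 nm, emission 515-575 nm | repeats = single well per compound, singlicate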
TAAR1 antagonist = antagonists of human TAAR1; Q96RJ0; CHO RD-HGA16 TAAR1, Fluo-8 calcium fluorescence, antagonist; hit rate 1.5% among 360,000; inhibition, % at 3 µM;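 active means inhibition above a per-plate cutoff, the mean inhibition of test compounds on that plate plus 3 SD, cut at about 49% in these data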;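 further: 0% = DMSO plus EC80 beta-PEA response and 100% = DMSO alone without agonist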
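Test system – hTAAR1-expressing CHO RD-HGA16 cells, Gα16-coupled · Also added – β-PEA at EC80 concentration, post-compound challenge · Compound – 3 µM, single point · Incubation – dye loading 75 min at 37 °C, then 30 min room temperature · Measured by – Fluo-8 intracellular calcium dye fluorescence, real-time kinetic reads · Benchmarks – vehicle and agonist controls · Replicates – singlicate, one well per test compound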
* hit, by the source's call.

`O=C(COc1ccc([N+](=O)[O-])cc1)Nc1ccc(S(=O)(=O)N2CCOCC2)cc1` gave V1aR counter 12, TAAR1 agonist 47*, OXTR ag 16, OXTR potentiator -10 and TAAR1 antagonist -7.
O=C(Nc1cccc(C(=O)NC2CC2)c1)c1ccc(Cl)c(S(=O)(=O)N2CCOCC2)c1 was read as V1aR counter 1, TAAR1 agonist 17, OXTR ag 0, OXTR potentiator -6 and TAAR1 antagonist 32.
COc1ccccc1CCNC(=O)C(=O)NCC1OCCN1S(=O)(=O)c1ccc(F)cc1 (centres undefined) was read as V1aR counter 0, TAAR1 agonist 39*, OXTR ag -2, OXTR potentiator -4 and TAAR1 antagonist -18.
`Cn1c(N)c(C(=O)COC(=O)CC2CC3CCC2C3)c(=O)n(C)c1=O` (centres undefined) gave V1aR counter 2, TAAR1 agonist 40*, OXTR ag 5, OXTR potentiator -7 and TAAR1 antagonist -5.
O=C(CCNC(=O)OCC1c2ccccc2-c2ccccc21)NOCc1ccccc1 was read as TAAR1 agonist 17 and TAAR1 antagonist -27.
O=C(c1ccco1)N1CCN(C(c2ccccc2Cl)c2nnnn2Cc2cccs2)CC1 (centres undefined) was read as V1aR counter 4, TAAR1 agonist 27, OXTR ag 4, OXTR potentiator -7 and TAAR1 antagonist 59*.
Cn1c(=O)c2c(nc(Oc3ccccc3Br)n2C)n(C)c1=O was read as TAAR1 agonist 3 and TAAR1 antagonist -4.
For CCOC(=O)c1c(C)nc2sc3c(c2c1-c1ccc(OC)cc1)NC(c1ccc(OC)cc1)NC3=O (centres undefined) the results were V1aR counter 0, TAAR1 agonist 18, OXTR ag 0, OXTR potentiator -5 and TAAR1 antagonist -2.
`Cc1c(C(=O)NCCc2ccccc2)oc2ccc(S(=O)(=O)N3CCOCC3)cc12` gave V1aR counter 7, TAAR1 agonist 38*, OXTR ag 3, OXTR potentiator -8 and TAAR1 antagonist 29.
O=C(NN1CCOCC1)c1cc(-c2ccc(Cl)c(Cl)c2)nc2ccccc12 was read as V1aR counter 1, TAAR1 agonist 1, OXTR ag 0, OXTR potentiator -7 and TAAR1 antagonist -8.
`CCc1nc2ccc(C(=O)Nc3ccc(C(N)=O)cc3)cn2c1N(C)CCC(C)C` gave TAAR1 agonist 43* and TAAR1 antagonist 26.
Screening Cc1cc(NC(=O)NC(=O)c2ccccc2NC(=O)C(C)N)ccc1Oc1ncc(Br)cn1 (centres undefined) returned TAAR1 agonist 43* and TAAR1 antagonist -7.
Screening CCCCCCC(=O)N(O)C1CC(=O)N(c2ccc(F)cc2)C1=O (centres undefined) returned V1aR counter 0, TAAR1 agonist 0, OXTR ag -1, OXTR potentiator -14 and TAAR1 antagonist -9.
For O=S(=O)(NCc1csc(-c2cccnc2)n1)c1cccs1 the results were V1aR counter 0, TAAR1 agonist 1, OXTR ag 0, OXTR potentiator -5 and TAAR1 antagonist 3.
`CCOc1ccc(N2CC(C(=O)NCc3ccc(C)n3C)CC2=O)cc1` (centres undefined) gave V1aR counter 0, TAAR1 agonist 1, OXTR ag 0, OXTR potentiator -8 and TAAR1 antagonist -37.
`COc1cccc(NC(=O)CCc2nc(-c3ccccc3F)no2)c1` gave V1aR counter 3, TAAR1 agonist 7, OXTR ag 3, OXTR potentiator 4 and TAAR1 antagonist 5.
Screening Cn1c(=O)cc2c3c(c(N4CCCCC4)ccc31)C(=O)c1ccccc1-2 returned V1aR counter -1, TAAR1 agonist 0, OXTR ag -3, OXTR potentiator 2 and TAAR1 antagonist 5.

Screening data deposited in PubChem by The Scripps Research Institute Molecular Screening Center.
